Assay results taken from PubChem BioAssay AID504775 (Broad Institute, 2011).
The campaign covered roughly 320,000 compounds. About 310 (0.097%) were called active. The sample as a whole holds a higher share of actives than the screen did. Values without a mark were called inactive.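 The calls were made as follows: active = mean replicate activation of at least 60% and every replicate at or above 60%; inconclusive = mean or all-replicate condition met, but not both; inactive = mean below 60% and not all replicates reaching 60%.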

Assay: enhancers of HDL lipid transfer via mSR-BI – ldlA[mSR-BI] CHO cells, DiI fluorescence, primary screen (AID 504775);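 also: 0% = median plate neutral-control signal and 100% = twice that signal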
Conditions: DiI-HDL uptake fluorescence, 3 h, at 12.5 µM, hits give high values, 100 = double the neutral-control signal
Outline: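 Material – SR-BI-overexpressing, LDLR-lacking CHO cells · Medium – BSA-supplemented, HEPES-buffered Ham's F12, pH 7.4 · Doses – single concentration · Times – compound with DiI-HDL co-incubation, 3 h at 37 °C · Measured by – bottom-read fluorescence, 550/595 nm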

| SMILES | activation |
| --- | --- |
| O=C(NCCc1ccccc1)c1ccc(NC2=NC3CS(=O)(=O)CC3S2)cc1 (centres undefined) | 85.7% (active) |
| Nc1ccc2c(c1)C(O)c1ccc(Cl)cc1-2 (centres undefined) | 14.5% |
| CC(=O)OC1CCC2(C)C(=CCC3C4CC(=O)N(O)C(=O)C4(C)CCC32)C1 (centres undefined) | 19% |
| COc1cc(C(=O)N2CCN(S(=O)(=O)c3ccc(C(C)C)cc3)CC2)ccc1OCC(=O)N1CCOCC1 | 10.9% |
| Cc1ccc2c(c1)NC(=O)[C@@]1(C)[C@@H](c3ccccc3)[C@H]3COc4ccc(Cl)cc4[C@@H]3N1C2=O | 138% (active) |
| CCN(CC)S(=O)(=O)c1cccc(NC(=O)c2ccc(S(=O)(=O)N3CCCC3)cc2)c1 | -41.2% |
| COc1cc(NC(=S)NCc2ccc(S(N)(=O)=O)cc2)cc(OC)c1 | 1.73% |
| O=C(COC(=O)c1ccc(O)cc1O)NC(=O)c1ccccc1 | 38.7% |
| Cc1nc(N)sc1-c1ccccc1 | -11.1% |
| S=C(Nc1ccccc1)Nc1ccc2ccccc2c1 | -9.12% |
| COc1cc(O)c2c(=O)c3c(O)c(O)ccc3oc2c1OC | -10.1% |
| NNc1cccc(C=Cc2ccccc2)cc1=O | -16.6% |
| COc1ccc(C2C(C(C)=O)=C(O)C(=O)N2Cc2cccnc2)cc1 (centres undefined) | 30% |
| COc1ccc(S(=O)(=O)N2C[C@H]3CON(C)[C@H]3C[C@H]2c2cccc(Br)c2)cc1 | 7.88% |
| Oc1[nH]c2ccccc2c1N=Nc1c(F)c(F)c(F)c(F)c1F | -15.7% |
| CCCN(CCC)CC(O)COc1ccccc1C(=O)Nc1ccccc1 (centres undefined) | 102% (active) |
| C=CC(=O)Nc1ccc(Nc2ccnc(Nc3ccc(N4CCN(C)CC4)cc3)n2)cc1 | -5.16% |

| SMILES | activation |
| --- | --- |
| NC(=O)C1CCN(C(=O)c2cc(S(=O)(=O)N3CCN(c4ccccc4)CC3)ccc2Cl)CC1 | 3.45% |
| C/C(=N\Nc1ccccc1)c1cccs1 | 13.7% |
| c1ccc(C(=NNc2nc3ccccc3s2)c2ccccn2)cc1 | -40.5% |
| O=C(NCC(O)c1ccc([N+](=O)[O-])cc1)C1CCCCC1 (centres undefined) | 2.53% |
| C#CCOCCOCCOCCNc1nc(N2CCN(C(=O)Cn3cc(CCO)nn3)CC2)nc(N2CCN(C(=O)Cn3cc(CCCN=C(N)N)nn3)CC2)n1 | 17.5% |
| CCOC(=O)c1ccccc1NC(=O)CSc1nc2c(sc(=S)n2CC)c(=O)[nH]1 | 15.7% |
| COc1ccc(CNCCCNCc2ccc(OC)c(OC)c2)cc1OC | 4.58% |
| CCCCN1CC(COCc2ccccc2)OCCS1(=O)=O (centres undefined) | 17.3% |
| Cc1cc([N+](=O)[O-])ccc1NS(=O)(=O)c1ccccc1 | 11.2% |
| Cc1cc([N+](=O)[O-])c(=O)[nH]c1C | 9.21% |
| COc1cc2c(cc1CNC[C@H]1O[C@@H](n3cnc(C(N)=O)n3)[C@H](O)[C@@H]1O)OCO2 | 13.6% |
| Cc1ccc(S(=O)(=O)CCC(=O)OCC(=O)N(C)Cc2ccccc2)cc1 | 31.8% |
| C=CCOC(=O)N1CCC2CC1c1cc(-c3ccc(OC)cc3)ccc12 (centres undefined) | 4.14% |
| NC(=O)c1ncn([C@@H]2O[C@H](CN=C3NS(=O)(=O)c4ccccc43)[C@@H](O)[C@H]2O)n1 | 74.1% (active) |
| O=C(NN=Cc1ccccc1)c1ccccc1 | 4.39% |
| C(#CCN1CCOCC1)CCCN1CCOCC1 | 16.4% |
| COc1ccc(CNC(=O)COC(=O)C2=Cc3ccccc3OC2)cc1 | 3.54% |
